Results from ChEMBL document CHEMBL1134616, “Novel 7-oxyiminomethyl derivatives of camptothecin with potent in vitro and in vivo antitumor activity” (J Med Chem, 2001).
pIC50: −log10 of the molar value.

What was measured:
[1] = system: NCI-H460; test: Percentage inhibition of tumor volume in treated versus control mice against human Non-Small-Cell tumor xenograft at a oral dose of 2 mg/kg; type: functional; conditions: Mus musculus
How it was run: (§1)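 Nude athymic CD1 mice, 8–10 weeks old, with human lung tumor fragments implanted s.c. in both flanks. Oral dosing in 10 mL/kg, q4dx4, started when tumors were visible but not measurable. Tumor volume = d²×D/2 from caliper diameters. Percent inhibition of treated versus control volume taken 7–10 days after the last dose. Volumes compared by Student's t test, P<0.05.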

[2] = Percentage of body weight loss in mice with lung carcinoma LX-1 at a oral dose of 3 mg/kg; type: functional, Mus musculus
How it was run: (§2)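 Nude athymic CD1 mice, 8–10 weeks old, bearing s.c. human lung tumor xenografts in both flanks. Given oral drug in 10 mL/kg on a q4dx4 schedule, beginning when tumors were visible but not measurable. Read-out is percent body weight loss after drug treatment.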

[3] = system: NCI-H460; test: No. of dead mice/ total No. of mice with human Non-Small-Cell tumor at a oral dose of 2 mg/kg; type: ADME, organism-based; set-up: dose 2 mg/kg, route oral; conditions: in vivo
How it was run: (§3)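 Human lung tumor s.c. xenografts (fragments, both flanks) in nude athymic CD1 mice aged 8–10 weeks. Oral q4dx4 dosing at 10 mL/kg, begun when tumors were visible but not measurable. Toxicity is recorded as the number of dead mice over the total number of treated mice.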

[4] = Log 10 cell kill induced by treatment in mice with lung carcinoma LX-1 at a oral dose of 3 mg/kg; type: functional, Mus musculus
How it was run: (§4)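 Nude athymic CD1 mice, 8–10 weeks, carrying s.c. human lung tumor fragments in both flanks. Given per os on a q4dx4 schedule at 10 mL/kg, starting when tumors were visible but not measurable. Volume = d²×D/2. Log10 cell kill = T−C/3.32 × tumor doubling time, where T and C are the days for treated and control tumors to reach a mean volume of 1000 mm³.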

[5] = system: NCI-H460; test: Log 10 cell kill induced by treatment in CD1 mice with human Non-Small-Cell tumor at a oral dose of 2 mg/kg; type: functional; how it was run: as §4
[6] = system: NCI-H460; test: Percentage inhibition of tumor volume in treated versus control mice against human Non-Small-Cell tumor xenograft at a oral dose of 3 mg/kg; type: functional; conditions: Mus musculus; how it was run: as §1
[7] = system: NCI-H460; test: No. of dead mice/ total No. of mice with human Non-Small-Cell tumor at a oral dose of 3 mg/kg; type: ADME, organism-based; set-up: dose 3 mg/kg, route oral; conditions: in vivo; how it was run: as §3
[8] = system: NCI-H460; test: Complete response in CD1 mice with human Non-Small-Cell tumor at a oral dose of 3 mg/kg; type: functional
How it was run: (§5)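 Nude athymic CD1 mice, 8–10 weeks old, carrying serially passaged human lung tumor fragments implanted s.c. in both flanks. Oral dosing in 10 mL/kg on a q4dx4 schedule, begun once tumors were visible but not yet measurable. Complete response means no detectable tumor for at least 10 days after the end of treatment.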

[9] = system: NCI-H460; test: Complete response in CD1 mice with human Non-Small-Cell tumor at a oral dose of 2 mg/kg; type: functional; how it was run: as §5
[10] = Percentage inhibition of tumor volume in treated versus control mice against human Non-Small-Cell tumor xenograft at a oral dose of 4 mg/kg; type: functional; conditions: Mus musculus; how it was run: as §1
[11] = system: NCI-H460; test: No. of dead mice/ total No. of mice in CD1 mice with human Non-Small-Cell tumor at a oral dose of 1 mg/kg; type: ADME, organism-based; set-up: dose 1 mg/kg, route oral; conditions: in vivo; how it was run: as §3
[12] = system: NCI-H460; test: Percentage of body weight loss in CD1 mice with human Non-Small-Cell tumor at a oral dose of 4 mg/kg
[13] = Percentage of body weight loss in CD1 mice with human Non-Small-Cell tumor at a oral dose of 4 mg/kg; type: functional, Mus musculus; how it was run: as §2
[14] = Complete response in CD1 mice with human Non-Small-Cell tumor at a oral dose of 4 mg/kg; type: functional, Mus musculus; how it was run: as §5
[15] = Percentage inhibition of tumor volume mice with lung carcinoma LX-1 at a oral dose of 3 mg/kg; type: functional; conditions: Mus musculus; how it was run: as §1
[16] = system: NCI-H460; test: Log 10 cell kill induced by treatment in CD1 mice with human Non-Small-Cell tumor at a oral dose of 3 mg/kg; type: functional; how it was run: as §4
[17] = system: NCI-H460; test: Percentage inhibition of tumor volume in treated versus control mice against human Non-Small-Cell tumor xenograft at a oral dose of 1 mg/kg; type: functional; conditions: Mus musculus; how it was run: as §1
[18] = system: NCI-H460; test: Percentage of body weight loss in CD1 mice with human Non-Small-Cell tumor at a oral dose of 1 mg/kg; type: functional; how it was run: as §2
[19] = system: NCI-H460; test: Complete response in CD1 mice with human Non-Small-Cell tumor at a oral dose of 1 mg/kg; type: functional; how it was run: as §5
[20] = Complete response in mice with lung carcinoma LX-1 at a oral dose of 3 mg/kg; type: functional, Mus musculus; how it was run: as §5
[21] = system: NCI-H460; test: Percentage of body weight loss in CD1 mice with human Non-Small-Cell tumor at a oral dose of 2 mg/kg; type: functional; how it was run: as §2
[22] = system: NCI-H460; test: Log 10 cell kill induced by treatment iin CD1 mice with human Non-Small-Cell tumor at a oral dose of 1 mg/kg; type: functional; how it was run: as §4
[23] = No. of dead mice/ total No. of mice in mice with lung carcinoma LX-1 at a oral dose of 3 mg/kg; type: ADME, organism-based; set-up: dose 3 mg/kg, route oral; conditions: mouse, in vivo; how it was run: as §3
[24] = Cytotoxicity against human non-small-cell lung carcinoma cell line H460 (NSCLC-H460); type: functional, cell-based
How it was run: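 Logarithmically growing cells were seeded in duplicate, exposed to drug for 1 h starting 24 h after seeding, and counted by Coulter counter 72 h after exposure. Drug was dissolved in DMSO before dilution. The IC50 is the concentration giving a 50% decrease in growth relative to untreated control.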

[25] = Log 10 cell kill induced by treatment in CD1 mice with human Non-Small-Cell tumor at a oral dose of 2 mg/kg

Q: Which inhibition in vivo at 2 mg/kg [1] does the source give for `CC[C@@]1(O)C(=O)OCc2c1cc1n(c2=O)Cc2c-1nc1ccccc1c2/C=N/OC(C)(C)C` [GIMATECAN] here?
A: Its inhibition in vivo at 2 mg/kg is 99%.

Q: What about the BWL [2] of the same compound?
A: The BWL was 11%.

Q: And the Toxicity [3]?
A: The Toxicity was 0.

Q: And the LCK [4]?
A: Its LCK is 5.3.

Q: What about the LCK [5] of the same compound?
A: The LCK was 2.4.

Q: And the inhibition in vivo at 3 mg/kg [6]?
A: Its inhibition in vivo at 3 mg/kg is 100%.

Q: What about the Toxicity [7] of the same compound?
A: Its Toxicity is 2.

Q: And the CR [8]?
A: Its CR is 8.

Q: What about the CR [9] of the same compound?
A: Its CR is 5.

Q: What about the inhibition in vivo at 4 mg/kg [10] of the same compound?
A: Its inhibition in vivo at 4 mg/kg is 99%.

Q: What about the Toxicity [11] of the same compound?
A: The Toxicity was 0.

Q: What about the BWL [12] of the same compound?
A: The BWL was 23%.

Q: And the BWL [13]?
A: Its BWL is 5%.

Q: And the CR [14]?
A: Its CR is 4.

Q: What about the inhibition in vivo at 3 mg/kg [15] of the same compound?
A: Its inhibition in vivo at 3 mg/kg is 100%.

Q: And the LCK [16]?
A: Its LCK is 2.5.

Q: And the inhibition in vivo at 1 mg/kg [17]?
A: The inhibition in vivo at 1 mg/kg was 90%.

Q: And the BWL [18]?
A: Its BWL is 0%.

Q: And the CR [19]?
A: Its CR is 0.

Q: And the CR [20]?
A: The CR was 8.

Q: What about the BWL [21] of the same compound?
A: The BWL was 1%.

Q: What about the LCK [22] of the same compound?
A: Its LCK is 1.4.

Q: And the Toxicity [23]?
A: The Toxicity was 0.

Q: And the pIC50 [24]?
A: Its pIC50 is 7.82.

Q: What about the LCK [25] of the same compound?
A: The LCK was 2.4.
